Measurements: the M2OR odorant receptor database

How the values were obtained:
Conditions in all cases: stereoisomer not certain
Or1m1 (Mus musculus) = molecular target: T1, Or1m1 (Mus musculus) (UniProt Q8VFM9)
T1 sequence (whole entry): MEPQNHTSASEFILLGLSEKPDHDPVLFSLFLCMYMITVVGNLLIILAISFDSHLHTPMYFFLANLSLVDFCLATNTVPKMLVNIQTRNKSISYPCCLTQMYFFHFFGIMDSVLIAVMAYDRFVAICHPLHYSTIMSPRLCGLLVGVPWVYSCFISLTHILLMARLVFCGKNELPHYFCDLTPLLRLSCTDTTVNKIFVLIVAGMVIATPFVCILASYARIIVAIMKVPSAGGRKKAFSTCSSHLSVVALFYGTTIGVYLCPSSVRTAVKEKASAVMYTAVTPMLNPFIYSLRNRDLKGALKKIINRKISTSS
In short: (§1)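 Transient luciferase assays in mammalian cell lines were common, though methods varied by source. The values come from published papers and their supplementary material, with extra details from the original authors when needed. Responsive refers to a measured signal the original authors judged statistically different from baseline, and non-responsive (inactive) to the remainder.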

Or2c1 (Mus musculus) = molecular target: T2, Or2c1 (Mus musculus) (UniProt P23275)
T2 sequence (whole entry): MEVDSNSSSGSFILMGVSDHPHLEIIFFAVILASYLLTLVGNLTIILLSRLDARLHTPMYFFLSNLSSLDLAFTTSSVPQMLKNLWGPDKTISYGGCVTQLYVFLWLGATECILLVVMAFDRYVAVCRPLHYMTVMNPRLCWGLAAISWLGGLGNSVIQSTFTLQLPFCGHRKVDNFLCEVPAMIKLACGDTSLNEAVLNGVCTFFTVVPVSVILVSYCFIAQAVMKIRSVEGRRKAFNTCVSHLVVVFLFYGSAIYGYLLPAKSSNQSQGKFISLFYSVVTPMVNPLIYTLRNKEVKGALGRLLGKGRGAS
In short: as §1

Or5ar1 (Mus musculus) = molecular target: T3, Or5ar1 (Mus musculus) (UniProt Q8VGS3)
T3 sequence (whole entry): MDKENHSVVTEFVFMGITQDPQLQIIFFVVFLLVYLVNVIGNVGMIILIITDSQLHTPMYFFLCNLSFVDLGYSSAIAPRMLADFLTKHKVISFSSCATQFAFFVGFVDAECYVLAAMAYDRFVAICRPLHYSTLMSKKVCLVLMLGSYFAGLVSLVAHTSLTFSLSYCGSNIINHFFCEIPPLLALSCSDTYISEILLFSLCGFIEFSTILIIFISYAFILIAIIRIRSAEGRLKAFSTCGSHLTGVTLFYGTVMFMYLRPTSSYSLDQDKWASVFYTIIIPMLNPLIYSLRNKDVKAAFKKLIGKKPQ
In short: as §1

Or5p80 (Mus musculus) = molecular target: T4, Or5p80 (Mus musculus) (UniProt Q8VG42)
T4 sequence (whole entry): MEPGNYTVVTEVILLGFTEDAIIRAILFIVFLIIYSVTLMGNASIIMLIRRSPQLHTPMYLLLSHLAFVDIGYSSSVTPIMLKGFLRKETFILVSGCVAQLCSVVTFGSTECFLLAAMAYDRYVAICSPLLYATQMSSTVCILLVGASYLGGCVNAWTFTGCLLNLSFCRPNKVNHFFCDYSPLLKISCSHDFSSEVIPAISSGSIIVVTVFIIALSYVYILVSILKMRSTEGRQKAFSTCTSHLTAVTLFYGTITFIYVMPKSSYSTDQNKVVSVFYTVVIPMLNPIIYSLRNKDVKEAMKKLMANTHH
In short: as §1

Or7a40 (Mus musculus) = molecular target: T5, Or7a40 (Mus musculus) (UniProt Q9JHB2)
T5 sequence (whole entry): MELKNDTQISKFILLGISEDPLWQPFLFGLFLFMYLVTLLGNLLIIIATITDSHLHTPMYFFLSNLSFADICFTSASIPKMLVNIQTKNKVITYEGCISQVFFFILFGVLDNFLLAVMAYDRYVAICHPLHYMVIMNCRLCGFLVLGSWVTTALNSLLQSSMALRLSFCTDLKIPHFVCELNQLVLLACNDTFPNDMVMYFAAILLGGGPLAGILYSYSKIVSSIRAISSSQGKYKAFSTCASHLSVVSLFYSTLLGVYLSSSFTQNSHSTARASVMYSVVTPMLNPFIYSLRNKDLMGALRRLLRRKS
In short: as §1

Or5an6 (Mus musculus) = molecular target: T6, Or5an6 (Mus musculus) (UniProt Q8VFV4)
T6 sequence (whole entry): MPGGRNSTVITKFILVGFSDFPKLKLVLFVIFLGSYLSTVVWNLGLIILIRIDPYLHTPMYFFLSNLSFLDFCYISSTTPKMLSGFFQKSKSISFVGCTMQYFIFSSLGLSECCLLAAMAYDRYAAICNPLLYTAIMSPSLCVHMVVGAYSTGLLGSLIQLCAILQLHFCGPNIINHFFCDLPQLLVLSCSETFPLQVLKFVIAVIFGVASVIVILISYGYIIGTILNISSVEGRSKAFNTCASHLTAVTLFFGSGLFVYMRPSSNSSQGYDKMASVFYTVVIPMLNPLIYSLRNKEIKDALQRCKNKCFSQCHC
In short: as §1

Or8b3 (Mus musculus) = Or8b3 (Mus musculus) (UniProt Q60886)
Or8b3 (Mus musculus), sequence (Q60886 whole entry): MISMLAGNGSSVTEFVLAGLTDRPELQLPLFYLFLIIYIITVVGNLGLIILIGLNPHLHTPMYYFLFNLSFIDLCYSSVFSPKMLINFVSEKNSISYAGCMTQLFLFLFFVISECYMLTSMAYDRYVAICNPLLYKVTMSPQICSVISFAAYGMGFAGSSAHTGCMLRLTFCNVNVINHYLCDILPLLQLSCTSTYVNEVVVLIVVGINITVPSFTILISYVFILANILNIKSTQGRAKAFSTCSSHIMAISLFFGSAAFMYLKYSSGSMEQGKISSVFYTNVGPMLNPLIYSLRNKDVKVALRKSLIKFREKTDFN
In short: as §1

Or5p57 (Mus musculus) = molecular target: T7, Or5p57 (Mus musculus) (UniProt Q8VEZ0)
T7 sequence (whole entry): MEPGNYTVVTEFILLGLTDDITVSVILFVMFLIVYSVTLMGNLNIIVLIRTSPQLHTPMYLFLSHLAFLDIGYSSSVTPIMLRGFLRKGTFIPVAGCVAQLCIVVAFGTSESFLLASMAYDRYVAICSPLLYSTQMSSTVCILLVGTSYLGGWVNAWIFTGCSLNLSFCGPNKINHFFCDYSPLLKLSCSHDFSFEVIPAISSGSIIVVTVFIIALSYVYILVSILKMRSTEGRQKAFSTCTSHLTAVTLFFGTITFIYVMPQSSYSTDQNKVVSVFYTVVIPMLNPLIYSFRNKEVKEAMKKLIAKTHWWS
In short: as §1

Or10j5 (Mus musculus) = molecular target: T8, Or10j5 (Mus musculus) (UniProt Q62007)
T8 sequence (whole entry): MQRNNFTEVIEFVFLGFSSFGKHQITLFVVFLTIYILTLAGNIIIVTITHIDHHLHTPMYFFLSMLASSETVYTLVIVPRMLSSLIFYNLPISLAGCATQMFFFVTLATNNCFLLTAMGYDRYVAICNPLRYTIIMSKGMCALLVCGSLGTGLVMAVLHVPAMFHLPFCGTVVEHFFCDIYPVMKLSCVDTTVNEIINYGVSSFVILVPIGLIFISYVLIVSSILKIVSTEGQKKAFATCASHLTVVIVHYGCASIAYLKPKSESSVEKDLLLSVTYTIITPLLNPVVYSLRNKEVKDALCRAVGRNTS
In short: as §1
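Also: active if original authors judged signal statistically different from baseline.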

SMILES | odorant receptor agonist call (Or1m1 (Mus musculus)) | odorant receptor agonist call (Or2c1 (Mus musculus)) | odorant receptor agonist call (Or5ar1 (Mus musculus)) | odorant receptor agonist call (Or5p80 (Mus musculus)) | odorant receptor agonist call (Or7a40 (Mus musculus)) | odorant receptor agonist call (Or5an6 (Mus musculus)) | odorant receptor agonist call (Or8b3 (Mus musculus)) | odorant receptor agonist call (Or5p57 (Mus musculus)) | odorant receptor agonist call (Or10j5 (Mus musculus))
CCCCCCCC(C)=O | inactive | inactive | inactive | inactive | inactive | – | – | – | –
CC1CC=CCCCCCCCCCC(=O)C1 (configuration not stated) | inactive | – | inactive | – | – | active | – | – | –
CCCCCCCCCS | inactive | inactive | inactive | inactive | inactive | – | – | – | –
CCCC(=O)C(C)=O | inactive | active | inactive | inactive | inactive | – | – | – | –
O=C1CCOc2ccccc21 | inactive | inactive | inactive | inactive | inactive | – | inactive | – | –
CCCCCCCCS | inactive | active | inactive | inactive | inactive | – | – | – | –
CCCCCOC(=O)CCCCC | inactive | active | inactive | inactive | inactive | – | – | – | –
CCCCCCCCO | inactive | inactive | inactive | inactive | inactive | – | – | inactive | –
CCCCCC(=O)CC | inactive | inactive | inactive | inactive | inactive | – | – | – | –
CC(=O)Oc1ccccc1 | inactive | inactive | inactive | inactive | inactive | – | – | – | –
CCCCCCCCC(=O)O | inactive | active | inactive | inactive | inactive | – | – | inactive | –
O=C(c1ccccc1)c1ccccc1 | inactive | inactive | inactive | inactive | inactive | – | – | – | –
c1ccccc1 | inactive | inactive | inactive | inactive | inactive | – | – | – | –
CC(=O)OCC=C(C)C | inactive | inactive | active | inactive | inactive | – | – | – | –
CCOC(=O)C(C)C | inactive | inactive | inactive | inactive | inactive | – | – | – | –
CCCCCC1=C(C)CCC1=O | inactive | inactive | inactive | inactive | active | – | – | – | –
CC(C)CS | inactive | – | inactive | – | – | – | – | – | –
CCCCCCCCC=CC=O | inactive | – | inactive | – | – | – | – | – | –
CC12CCC(CC1=O)C2(C)C (configuration not stated) | inactive | inactive | inactive | inactive | inactive | – | – | – | –
CC(=O)OCc1ccccc1 | inactive | inactive | inactive | inactive | inactive | – | – | – | –
CCCCC(C)=O | inactive | inactive | inactive | inactive | inactive | – | – | – | –
C=CCOC(=O)CCCCCC | inactive | inactive | inactive | inactive | inactive | – | – | – | –
CCCCOC=O | inactive | inactive | inactive | inactive | inactive | – | – | – | –
CCCCCCCCCCO | inactive | inactive | inactive | inactive | inactive | – | – | – | –
O=C(O)CCCCCC(=O)O | – | – | – | – | – | – | – | inactive | inactive
CC(C)=CCCC(C)CCO (configuration not stated) | inactive | inactive | inactive | inactive | inactive | – | – | – | –
